The subject of assay [1] is Erythrocyte. Kind of assay: Induction of membrane modification in erythrocytes assessed as formation of echinocyte type 3 shape change at 100 ug/mL after 48 hrs by phase contrast light microscopy. It is filed as functional, cell-based. The method in brief:
(§1)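 Nonparasitized erythrocytes incubated with compound under the antiplasmodial culture conditions, without radiotracer. Controls held 0% or 0.5% DMSO and no compound. At 48 h, samples spread on slides, air-dried, methanol-fixed and Giemsa-stained for phase-contrast light microscopy. Dominant cell shapes scored by Bessis nomenclature; degree of lysis also graded.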

In assay [2] the test system is Erythrocyte. Description: Induction of membrane modification in erythrocytes assessed as formation of echinocyte type 1 shape change at 12.5 ug/mL after 48 hrs by phase contrast light microscopy. Type of assay: functional, cell-based. The method in brief: as §1
The test system of assay [3] is Erythrocyte. Description: Induction of membrane modification in erythrocytes assessed as formation of echinocyte type 3 shape change at 50 ug/mL after 48 hrs by phase contrast light microscopy. Type of assay: functional, cell-based. The method in brief: as §1
In assay [4] the test system is Plasmodium falciparum. Kind of assay: Antiplasmodial activity against Plasmodium falciparum 3D7 by [3H]phenylalanine uptake. It is filed as functional, organism-based. The settings on record: 3D7, 48 h. In short, it runs like this: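 Asynchronous cultures of chloroquine-sensitive P. falciparum 3D7 in erythrocytes, initial parasitemia 1.5%. Compounds added from DMSO solutions, final DMSO up to 0.5% in growth medium. Growth indexed by [3H]phenylalanine incorporation. Inhibition curves from eight concentrations, each in triplicate, give IC50 (50% growth inhibition). Chloroquine diphosphate as positive reference.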

Assay [5] concerns Erythrocyte. Description: Induction of membrane modification in erythrocytes assessed as formation of echinocyte type 2 shape change at 25 ug/mL after 48 hrs by phase contrast light microscopy. Type of assay: functional, cell-based. The method in brief:
as §1

Assay [6] concerns Erythrocyte. Kind of assay: Induction of membrane modification in erythrocytes assessed as formation of echinocyte type 1 and discocyte shape change at 100 ug/mL after 48 hrs by phase contrast light microscopy. Type of assay: functional, cell-based. In short, it runs like this: as §1
In assay [7] the test system is Erythrocyte. Kind of assay: Induction of membrane modification in erythrocytes assessed as formation of echinocyte type 1 and discocyte shape change at 50 ug/mL after 48 hrs by phase contrast light microscopy. Type of assay: functional, cell-based. The method in brief:
as §1

For assay [8], the system named is Erythrocyte. Kind of assay: Induction of membrane modification in erythrocytes assessed as formation of discocyte shape change at 25 ug/mL after 48 hrs by phase contrast light microscopy. Type of assay: functional, cell-based. In short, it runs like this: as §1
In assay [9] the test system is Erythrocyte. Description: Induction of membrane modification in erythrocytes assessed as formation of discocyte shape change at 12.5 ug/mL after 48 hrs by phase contrast light microscopy. Type of assay: functional, cell-based. In short, it runs like this:
as §1

In assay [10] the test system is Erythrocyte. Kind of assay: Induction of membrane modification in erythrocytes assessed as formation of discocyte shape change at 50 ug/mL after 48 hrs by phase contrast light microscopy. Type of assay: functional, cell-based. The method in brief:
as §1

The test system of assay [11] is Erythrocyte. Description: Induction of membrane modification in erythrocytes assessed as formation of echinocyte type 1 shape change at 100 ug/mL after 48 hrs by phase contrast light microscopy. It is filed as functional, cell-based. The method in brief:
as §1

Assay [12] deals with Erythrocyte. Kind of assay: Induction of membrane modification in erythrocytes assessed as formation of spherostomatocyte type 2 shape change at 100 ug/mL after 48 hrs by phase contrast light microscopy. It is filed as functional, cell-based. The method in brief:
as §1

Assay [13] concerns Erythrocyte. Kind of assay: Induction of membrane modification in erythrocytes assessed as formation of spherostomatocyte type 1 shape change at 50 ug/mL after 48 hrs by phase contrast light microscopy. It is filed as functional, cell-based. In short, it runs like this: as §1
For assay [14], the system named is Erythrocyte. Description: Induction of membrane modification in erythrocytes assessed as formation of stomatocyte type 2 and 1 shape change at 25 ug/mL after 48 hrs by phase contrast light microscopy. It is filed as functional, cell-based. In short, it runs like this:
as §1

In assay [15] the test system is Erythrocyte. Description: Induction of membrane modification in erythrocytes assessed as formation of stomatocyte type 2 shape change at 100 ug/mL after 48 hrs by phase contrast light microscopy. Type of assay: functional, cell-based. The method in brief: as §1
The test system of assay [16] is Erythrocyte. Description: Induction of membrane modification in erythrocytes assessed as formation of stomatocyte type 1 and discocyte shape change at 50 ug/mL after 48 hrs by phase contrast light microscopy. It is filed as functional, cell-based. In short, it runs like this:
as §1

Assay [17] deals with Erythrocyte. Description: Induction of membrane modification in erythrocytes assessed as formation of stomatocyte type 3 and 2 shape change at 50 ug/mL after 48 hrs by phase contrast light microscopy. Type of assay: functional, cell-based. The method in brief: as §1
In assay [18] the test system is Erythrocyte. Description: Induction of membrane modification in erythrocytes assessed as formation of stomatocyte type 2 and discocyte shape change at 25 ug/mL after 48 hrs by phase contrast light microscopy. Type of assay: functional, cell-based. The method in brief:
as §1

The subject of assay [19] is Erythrocyte. Kind of assay: Induction of membrane modification in erythrocytes assessed as formation of spherostomatocyte type 1 shape change at 100 ug/mL after 48 hrs by phase contrast light microscopy. Type of assay: functional, cell-based. The method in brief: as §1
The test system of assay [20] is Erythrocyte. Kind of assay: Induction of membrane modification in erythrocytes assessed as formation of echinocyte type 3 shape change at 25 ug/mL after 48 hrs by phase contrast light microscopy. It is filed as functional, cell-based. In short, it runs like this: as §1
The subject of assay [21] is Erythrocyte. Description: Induction of membrane modification in erythrocytes assessed as formation of spheroechinocyte type 1 and echinocyte type 3 shape change at 100 ug/mL after 48 hrs by phase contrast light microscopy. The settings on record: 50 ug/mL, in the assay text read “50 ug/mL” for “100 ug/mL”. Type of assay: functional, cell-based. In short, it runs like this: as §1

Assay [22] deals with Erythrocyte. Kind of assay: Induction of membrane modification in erythrocytes assessed as formation of spheroechinocyte type 2 shape change at 100 ug/mL after 48 hrs by phase contrast light microscopy. Type of assay: functional, cell-based. In short, it runs like this:
as §1

In general, IC50 refers to the concentration needed to halve the response being measured. The low end stands for higher potency, the high end for lower potency.

Activity calls are given as the source filed them. No cut-off for these calls is given here.

Take `C=C[C@@]1(C)CCC2=C(CC[C@H]3C(C)(C)[C@@H](O)CC[C@]23C)C1`: the outcome in assay [1], in assay [2], in assay [3] and in assay [5] was Active. In assay [4], this molecule gave a 50% inhibitory concentration (IC50) of 24.6 µM.
On to `C=C1CC[C@@H]2[C@](C)(CCC[C@]2(C)C(=O)O)[C@H]1CCC1=CC(=O)OC1O` (stereo not given in full), for which the result in assay [6], in assay [7], in assay [8] and in assay [9] was Active. The IC50 in assay [4] is 84.1 µM.
Turning to `C=C[C@@]1(C)CC[C@H]2[C@@](O)(CC[C@H]3C(C)(C)[C@@H](O)CC[C@@]32C)C1`, the result in [10], in assay [8], in assay [11] and in assay [9] was Active. Half-maximal inhibition in assay [4] (IC50) required 80.9 µM.
For `C=C1CC[C@@H]2[C@](C)(CCC[C@]2(C)C(=O)O)[C@H]1CCC1=CC(O)OC1=O` (stereo not given in full), the result in assay [6], in [10], in [8] and in assay [9] was Active. In assay [4], this molecule came in with an IC50 of 145 µM.
For the molecule `CC1(C)CCC[C@@]2(C)[C@H]1CC[C@@]1(CO1)[C@@H]2C/C=C(/C=O)CC=O` [AFRAMODIAL], the outcome in assay [12], in [13], in [14] and in assay [9] was Active. The molecule further came in with a half-maximal inhibitory concentration (IC50) in assay [4] of 76.3 µM.
On to `C=C1CC[C@@H]2[C@](C)(CCC[C@]2(C)C(=O)O)[C@H]1CC/C(C)=C/CO` [ISOCUPRESSIC ACID], for which the outcome in assay [10], in assay [8], in assay [15] and in assay [9] was Active. In [4], this molecule came in with an IC50 of 104 µM.
As for `C=C1CC[C@@H]2[C@](C)(CCC[C@]2(C)C(=O)O)[C@H]1CCc1ccoc1` [LAMBERTIAINC ACID], the result in [16], in [8], in [15] and in [9] was Active. Moreover, in assay [4], the IC50 worked out at 130 µM.
On to `C=C1CC[C@@H]2[C@](C)(CCC[C@]2(C)C(=O)OC)[C@H]1CCC1=CCOC1=O` [PINUSOLIDE], for which the result in [17], in assay [18], in assay [9] and in [19] was Active. In addition, the half-maximal inhibitory concentration (IC50) in assay [4] amounted to 53.4 µM.
As for `C=C1CC[C@@H]2[C@](C)(CCC[C@]2(C)C(=O)O)[C@H]1CCC1=CCOC1=O` [PINUSOLIDIC ACID], the outcome in assay [7], in assay [8], in assay [15] and in assay [9] was Active. Further, the IC50 in assay [4] is 164 µM.
For `C=C[C@]1(C)C=C2CC[C@H]3[C@](C)(CO)[C@@H](O)CC[C@]3(C)[C@H]2CC1` [SANDARACOPIMARADIENEDIOL], the outcome in assay [20], in assay [21], in assay [2] and in assay [22] was Active. The same molecule yielded an IC50 in assay [4] of 93.3 µM.

The record behind these values is ChEMBL document CHEMBL1151174, “Labdanes and isopimaranes from Platycladus orientalis and their effects on erythrocyte membrane and on Plasmodium falciparum growth in the erythrocyte host cells” (J Nat Prod, 2004).
